Results reported in ChEMBL document CHEMBL1124947, “Cationic antiprotozoal drugs. Trypanocidal activity of 2-(4'-formylphenyl)imidazo[1,2-a]pyridinium guanylhydrazones and related derivatives of quaternary heteroaromatic compounds” (J Med Chem, 1990).

Assays:
Mus musculus [1] = assay: Trypanocidal Activity at I.C.E. value 0.93 when administered subcutaneously.; assay type: functional
In short: (§1)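 Mice, in groups of five per dose, were given a standard inoculum of blood-stage T. rhodesiense that is lethal to all untreated controls, then dosed subcutaneously. Usually 11 dose levels were used (2^n × 0.42 mg/kg).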

Mus musculus [2] = assay: Trypanocidal Activity at I.C.E. value 0.43 when administered perorally.; assay type: functional
Mus musculus [3] = assay: Trypanocidal Activity at I.C.E. value 0.32 when administered subcutaneously.; assay type: functional
In short: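 Blood-stage T. rhodesiense infection came from a standard inoculum lethal to all untreated mice. Drug was given by subcutaneous injection to groups of five mice. Survival beyond 30 days counted as cure. […] Sub-curative doses scored 0, and data were normalized at each dose.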

Mus musculus [4] = assay: Trypanocidal Activity at I.C.E. value 0.82 when administered subcutaneously.; assay type: functional; in short: as §1
Mus musculus [5] = assay: Fraction of mice that were cured after oral administration at a dose of 53 mg/kg and I.C.E. value of 0.56; assay type: functional
Mus musculus [6] = assay: Fraction of mice that were cured after oral administration at a dose of 6.6 mg/kg and I.C.E. value of 0.56; assay type: functional
Mus musculus [7] = assay: Fraction of mice that were cured after subcutaneous administration at a dose of 0.42 mg/kg and I.C.E. value of 0.82; assay type: functional
Mus musculus [8] = assay: Fraction of mice that were cured after subcutaneous administration at a dose of 0.83 mg/kg and I.C.E. value of 0.82; assay type: functional
Mus musculus [9] = assay: Fraction of mice that were cured after subcutaneous administration at a dose of 1.67 mg/kg and I.C.E. value of 0.82; assay type: functional
Mus musculus [10] = assay: Fraction of mice that were cured after subcutaneous administration at a dose of 106 mg/kg and I.C.E. value of 0.82; assay type: functional
Mus musculus [11] = assay: Fraction of mice that were cured after oral administration at a dose of 26 mg/kg and I.C.E. value of 0.56; assay type: functional
Mus musculus [12] = assay: Fraction of mice that were cured after oral administration at a dose of 3.3 mg/kg and I.C.E. value of 0.56; assay type: functional
Mus musculus [13] = assay: Fraction of mice that were cured after oral administration at a dose of 424 mg/kg and I.C.E. value of 0.56; assay type: functional
Mus musculus [14] = assay: Fraction of mice that were cured after oral administration at a dose of 0.42 mg/kg and I.C.E. value of 0.56; assay type: functional
Mus musculus [15] = assay: Fraction of mice that were cured after oral administration at a dose of 0.83 mg/kg and I.C.E. value of 0.56; assay type: functional
Mus musculus [16] = assay: Trypanocidal Activity at I.C.E. value 0.56 when administered perorally.; assay type: functional
Mus musculus [17] = assay: Fraction of mice that were cured after subcutaneous administration at a dose of 3.3 mg/kg and I.C.E. value of 0.82; assay type: functional
Mus musculus [18] = assay: Fraction of mice that were cured after subcutaneous administration at a dose of 424 mg/kg and I.C.E. value of 0.82; assay type: functional
Mus musculus [19] = assay: Fraction of mice that were cured after subcutaneous administration at a dose of 53 mg/kg and I.C.E. value of 0.82; assay type: functional
Mus musculus [20] = assay: Fraction of mice that were cured after subcutaneous administration at a dose of 6.6 mg/kg and I.C.E. value of 0.82; assay type: functional
Mus musculus [21] = assay: Curative activity of the Compound after oral administration at a dose of 0.42 mg/kg and I.C.E. value of 0.60; assay type: functional
Mus musculus [22] = assay: Curative activity of the Compound after oral administration at a dose of 0.83 mg/kg and I.C.E. value of 0.60; assay type: functional
Mus musculus [23] = assay: Curative activity of the Compound after oral administration at a dose of 1.67 mg/kg and I.C.E. value of 0.60; assay type: functional
Mus musculus [24] = assay: Curative activity of the Compound after oral administration at a dose of 106 mg/kg and I.C.E. value of 0.60; 10/10; assay type: functional
Mus musculus [25] = assay: Curative activity of the Compound after oral administration at a dose of 13 mg/kg and I.C.E. value of 0.60; 10/10; assay type: functional
Mus musculus [26] = assay: Curative activity of the Compound after oral administration at a dose of 212 mg/kg and I.C.E. value of 0.60; 5/5; assay type: functional
Mus musculus [27] = assay: Fraction of mice that were cured after subcutaneous administration at a dose of 13 mg/kg and I.C.E. value of 0.82; assay type: functional
Mus musculus [28] = assay: Fraction of mice that were cured after subcutaneous administration at a dose of 212 mg/kg and I.C.E. value of 0.82; assay type: functional
Mus musculus [29] = assay: Fraction of mice that were cured after subcutaneous administration at a dose of 26 mg/kg and I.C.E. value of 0.82; assay type: functional
Mus musculus [30] = assay: Curative activity of the Compound after Subcutaneous administration at a dose of 0.42 mg/kg and I.C.E. value of 0.82; 8/10; assay type: functional
Mus musculus [31] = assay: Curative activity of the Compound after oral administration at a dose of 53 mg/kg and I.C.E. value of 0.60; 5/5; assay type: functional
Mus musculus [32] = assay: Curative activity of the Compound after oral administration at a dose of 6.6 mg/kg and I.C.E. value of 0.60; 2/5; assay type: functional
Mus musculus [33] = assay: Curative activity of the Compound after Subcutaneous administration at a dose of 0.83 mg/kg and I.C.E. value of 0.82;20/20; assay type: functional
Mus musculus [34] = assay: Curative activity of the Compound after Subcutaneous administration at a dose of 1.67 mg/kg and I.C.E. value of 0.82; 19/20; assay type: functional
Mus musculus [35] = assay: Curative activity of the Compound after Subcutaneous administration at a dose of 106 mg/kg ( T-Toxic) and I.C.E. value of 0.82; 16/20 and 1 toxic; assay type: ADME, organism-based; design: dose 106 mg/kg, route subcutaneous; conditions: in vivo, sc
Mus musculus [36] = assay: Curative activity of the Compound after Subcutaneous administration at a dose of 212 mg/kg ( T-Toxic) and I.C.E. value of 0.82; 5/10 and 5 toxic; assay type: ADME, organism-based; design: dose 212 mg/kg, route subcutaneous; conditions: in vivo, sc
Mus musculus [37] = assay: Curative activity of the Compound after Subcutaneous administration at a dose of 26 mg/kg and I.C.E. value of 0.82; […]; assay type: functional
Mus musculus [38] = assay: Curative activity of the Compound after Subcutaneous administration at a dose of 3.3 mg/kg and I.C.E. value of 0.82; 10/10; assay type: functional
Mus musculus [39] = assay: Curative activity of the Compound after Subcutaneous administration at a dose of 424 mg/kg ( T-Toxic)and I.C.E. value of 0.82; 4/20 and 16 toxic; assay type: ADME, organism-based; design: dose 424 mg/kg, route subcutaneous; conditions: in vivo, sc
Mus musculus [40] = assay: Curative activity of the Compound after Subcutaneous administration at a dose of 53 mg/kg and I.C.E. value of 0.82; […]; assay type: functional
Mus musculus [41] = assay: Curative activity of the Compound after Subcutaneous administration at a dose of 53 mg/kg and I.C.E. value of 0.82; 9/10; assay type: functional
Mus musculus [42] = assay: Fraction of mice that were cured after oral administration at a dose of 1.67 mg/kg and I.C.E. value of 0.56; assay type: functional
Mus musculus [43] = assay: Fraction of mice that were cured after oral administration at a dose of 106 mg/kg and I.C.E. value of 0.56; assay type: functional
Mus musculus [44] = assay: Fraction of mice that were cured after oral administration at a dose of 13 mg/kg and I.C.E. value of 0.56; assay type: functional
Mus musculus [45] = assay: Fraction of mice that were cured after oral administration at a dose of 212 mg/kg and I.C.E. value of 0.56; assay type: functional
Mus musculus [46] = assay: Curative activity of the Compound after oral administration at a dose of 26 mg/kg and I.C.E. value of 0.60; 15/15; assay type: functional
Mus musculus [47] = assay: Curative activity of the Compound after oral administration at a dose of 3.3 mg/kg and I.C.E. value of 0.60;1/5; assay type: functional
Mus musculus [48] = assay: Curative activity of the Compound after oral administration at a dose of 424 mg/kg and I.C.E. value of 0.60; 10/10; assay type: functional
[49] = tested on: Trypanosoma brucei rhodesiense; assay: In Vitro measurement of inhibition of Leucine uptake in cell culture of Trypanosoma rhodesiense.; assay type: functional; conditions: read-out: ID50 (the source's name)
In short: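 Trypanosomes harvested from infected rats, cultured 3 h with several concentrations of drug, usually 0.1–100 µg/mL. Radiolabeled L-leucine uptake measured. ID50 is the concentration in µg/mL giving 50% inhibition of incorporation.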

[50] = tested on: Trypanosoma brucei rhodesiense; assay: In Vitro measurement of inhibition of thymidine uptake in cell culture of Trypanosoma rhodesiense.; assay type: functional; conditions: read-out: ID50 (the source's name)
In short: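 Parasites harvested from infected rats and incubated 3 h across a drug concentration series, usually 0.1–100 µg/mL. Incorporation of radiolabeled thymidine measured. ID50 is the concentration (µg/mL) producing 50% inhibition.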

Mus musculus [51] = assay: Trypanocidal Activity at I.C.E. value 0.77 when administered subcutaneously.; assay type: functional; in short: as §1

## CCSc1ccc2n(c1)cc(-c1ccc(/C=N/NC(=N)N)cc1)[n+]2C.Cc1ccc(S(=O)(=O)O)cc1.Cc1ccc(S(=O)(=O)[O-])cc1
Mus musculus [1]
  CD50: 0.1 mg/kg

## Br.C[n+]1c(-c2ccc(/C=N/NC(=N)N)cc2)c(Br)n2ccccc21.[Br-]
Mus musculus [2]
  CD50: 26 mg/kg
Mus musculus [3]
  CD50: 1.6 mg/kg

## Cc1ccc(S(=O)(=O)O)cc1.Cc1ccc(S(=O)(=O)[O-])cc1.Cc1ccc2n(c1)cc(-c1ccc(/C=N/NC(=N)N)cc1)[n+]2C
Mus musculus [4]
  CD50: 0.2 mg/kg
Mus musculus [5]
  Fraction cured: 1
Mus musculus [6]
  Fraction cured: 0.4
Mus musculus [7]
  Fraction cured: 0.8
Mus musculus [8]
  Fraction cured: 1
Mus musculus [9]
  Fraction cured: 0.95
Mus musculus [10]
  Fraction cured: 0.8
Mus musculus [11]
  Fraction cured: 1
Mus musculus [12]
  Fraction cured: 0.2
Mus musculus [13]
  Fraction cured: 1
Mus musculus [14]
  Fraction cured: 0
Mus musculus [15]
  Fraction cured: 0
Mus musculus [16]
  CD50: 6.6 mg/kg
Mus musculus [17]
  Fraction cured: 1
Mus musculus [18]
  Fraction cured: 0.2
Mus musculus [19]
  Fraction cured: 0.9
Mus musculus [20]
  Fraction cured: 1
Mus musculus [21]
  Survivors: 0
Mus musculus [22]
  Survivors: 0
Mus musculus [23]
  Survivors: 0
Mus musculus [24]
  Survivors: 10
Mus musculus [25]
  Survivors: 10
Mus musculus [26]
  Survivors: 5
Mus musculus [27]
  Fraction cured: 1
Mus musculus [28]
  Fraction cured: 0.5
Mus musculus [29]
  Fraction cured: 0.97
Mus musculus [30]
  Survivors: 8
Mus musculus [31]
  Survivors: 5
Mus musculus [32]
  Survivors: 2
Mus musculus [33]
  Survivors: 20
Mus musculus [34]
  Survivors: 19
Mus musculus [35]
  Survivors: 16
Mus musculus [36]
  Survivors: 5
Mus musculus [37]
  Survivors: 29
Mus musculus [38]
  Survivors: 10
Mus musculus [39]
  Survivors: 4
Mus musculus [40]
  Survivors: 9
Mus musculus [41]
  Survivors: 9
Mus musculus [42]
  Fraction cured: 0
Mus musculus [43]
  Fraction cured: 1
Mus musculus [44]
  Fraction cured: 1
Mus musculus [45]
  Fraction cured: 1
Mus musculus [46]
  Survivors: 15
Mus musculus [47]
  Survivors: 1
Mus musculus [48]
  Survivors: 10
[49]
  IC50: 0.5 µg/mL
[50]
  IC50: 0.4 µg/mL

## Br.Cc1ccc2n(c1)cc(/C=C/c1ccc(/C=N/NC(=N)N3CCCC3)cc1)[n+]2C.[Br-]
Mus musculus [51]
  CD50: 0.4 mg/kg
